The source made the active and inactive calls. The calls are words filed in the database; no cut-off is given here.
Assays:
Glucagon receptor [1] = target: T1, Glucagon receptor (Homo sapiens, UniProt P47871); assay: Displacement of [125I]porcine glucagon from human recombinant glucagon receptor expressed in BHK cells by scintillation proximity assay; format: cell-based
Glucagon receptor [2] = target: T1, Glucagon receptor; assay: Binding affinity to human recombinant glucagon receptor expressed in BHK cells by membrane filter assay; format: cell-based
[3] = Binding affinity to glucagon receptor in dog liver membrane by membrane filter assay; format: cell membranes, Canis lupus familiaris
[4] = Half life in fasted Beagle dog at 0.25 mg/kg, iv; format: ADME, organism-based, Canis lupus familiaris; parameters: dose 0.25 mg/kg, route intravenous; conditions: in vivo
Method in brief: (§1)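 Dogs were dosed at 0.25 mg/kg iv and 0.5 mg/kg po, and plasma concentration was followed over time. Half-life came from the iv arm; clearance, Cmax and Tmax were also derived.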

[5] = Oral bioavailability in fasted Sprague-Dawley rat at 3.04 mg/kg by HTLC-MS/MS analysis; format: ADME, organism-based; conditions: in vivo
Method in brief: (§2)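 Separate intravenous and peroral dosing arms per compound, with plasma concentration followed against time. Oral bioavailability (F_po) is reported per compound together with the intravenous half-life and clearance. The dose used for each arm is listed per compound.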

[6] = Half life in monkey at 0.3 to 3 mg/kg, iv; format: ADME, organism-based, Macaca mulatta; parameters: dose 0.3-3 mg/kg, route intravenous; conditions: rhesus monkey, in vivo
Method in brief: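 In the anesthetized glucagon-challenged monkey study, compound was given intravenously. Blood samples were assayed for compound, and plasma concentration-time profiles yielded the half-life.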

[7] = Clearance in fasted Beagle dog at 0.25 mg/kg, iv and 0.5 mg/kg, po; format: ADME, organism-based, Canis lupus familiaris; conditions: in vivo; method in brief: as §1
[8] = Tmax in fasted Beagle dog at 0.25 mg/kg, iv and 0.5 mg/kg, po; format: ADME, organism-based, Canis lupus familiaris; conditions: in vivo
Method in brief: (§3)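 Plasma concentration–time profiles were recorded after separate intravenous and peroral dosing at the per-compound doses listed. T_max is reported in min alongside C_max (ng/mL), intravenous half-life and clearance ((mL/min)/kg).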

[9] = Binding affinity to glucagon receptor in rabbit liver membrane by membrane filter assay; format: cell membranes, Oryctolagus cuniculus
[10] = target: T2, Gastric inhibitory polypeptide receptor (Homo sapiens, UniProt P48546); assay: Binding affinity to human recombinant GIPR expressed in BHK cells by membrane filter assay; format: cell-based
T2 sequence (P48546 whole entry): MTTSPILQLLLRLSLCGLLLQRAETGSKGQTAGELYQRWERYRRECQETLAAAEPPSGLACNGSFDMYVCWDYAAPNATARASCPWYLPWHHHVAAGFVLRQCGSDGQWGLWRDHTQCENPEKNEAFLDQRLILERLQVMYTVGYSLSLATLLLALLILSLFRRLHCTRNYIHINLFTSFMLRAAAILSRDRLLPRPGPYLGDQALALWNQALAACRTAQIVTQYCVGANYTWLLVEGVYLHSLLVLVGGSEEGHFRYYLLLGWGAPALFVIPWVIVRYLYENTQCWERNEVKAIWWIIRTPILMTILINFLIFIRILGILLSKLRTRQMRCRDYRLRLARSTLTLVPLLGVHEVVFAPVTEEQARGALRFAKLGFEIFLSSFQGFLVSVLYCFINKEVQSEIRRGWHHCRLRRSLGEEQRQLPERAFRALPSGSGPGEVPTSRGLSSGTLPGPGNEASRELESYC

Rhesus monkey = assay: Antihyperglycemic activity against glucagon-stimulated glycaemia in iv dosed hyperglucagonaemia/hyperglycaemia monkey model assessed as decrease in plasma glucose level preincubated for 5 mins before glucagon challenge measured after 30 mins; format: functional, organism-based; conditions: Macaca mulatta
Method in brief: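 Anesthetized monkeys challenged with exogenous glucagon received compound intravenously. Plasma glucose was followed over time to gauge blockade of glucagon-stimulated glycaemia.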

[11] = Half life in fasted Sprague-Dawley rat plasma at 1.62 mg/kg, iv by HTLC-MS/MS analysis; format: ADME, organism-based; parameters: dose 1.62 mg/kg, route intravenous
Method in brief: (§4)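 Rats were dosed intravenously and perorally in separate arms, and plasma concentration-time profiles were obtained. Half-life was taken from the iv arm. Clearance, oral bioavailability, Cmax and Tmax were derived from the profiles.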

[12] = Clearance in fasted Sprague-Dawley rat at 1.62 mg/kg, iv and 3.04 mg/kg, po by HTLC-MS/MS analysis; format: ADME, organism-based; conditions: in vivo; method in brief: as §4
[13] = Tmax in fasted Sprague-Dawley rat at 1.62 mg/kg, iv and 3.04 mg/kg, po; format: ADME, organism-based; conditions: in vivo; method in brief: as §3
[14] = Oral bioavailability in fasted Beagle dog at 0.5 mg/kg; format: ADME, organism-based, Canis lupus familiaris; conditions: in vivo; method in brief: as §2
[15] = target: T2, Gastric inhibitory polypeptide receptor; assay: Displacement of [125I]porcine GIP from human recombinant GIPR receptor expressed in BHK cells by scintillation proximity assay; format: cell-based
Glucagon receptor [16] = target: Glucagon receptor (Mus musculus, UniProt Q61606); assay: Binding affinity to glucagon receptor in mouse liver membrane by membrane filter assay; format: cell membranes
Chain of Glucagon receptor (Mus musculus, UniProt Q61606) (Q61606 whole entry): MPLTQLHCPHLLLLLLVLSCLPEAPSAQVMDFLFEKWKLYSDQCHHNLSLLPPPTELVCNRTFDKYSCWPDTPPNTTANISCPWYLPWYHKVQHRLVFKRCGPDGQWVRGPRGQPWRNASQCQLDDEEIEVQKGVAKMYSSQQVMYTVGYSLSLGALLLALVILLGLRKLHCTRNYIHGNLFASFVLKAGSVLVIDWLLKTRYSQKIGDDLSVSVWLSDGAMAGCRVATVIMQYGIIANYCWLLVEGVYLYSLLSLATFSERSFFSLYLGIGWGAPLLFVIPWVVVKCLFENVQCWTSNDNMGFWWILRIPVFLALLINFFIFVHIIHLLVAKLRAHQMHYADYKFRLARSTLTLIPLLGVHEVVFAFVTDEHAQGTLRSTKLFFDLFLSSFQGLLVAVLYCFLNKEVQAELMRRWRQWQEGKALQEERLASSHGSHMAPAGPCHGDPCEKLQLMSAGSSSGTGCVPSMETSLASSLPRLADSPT

Hepatocyte [17] = assay: Inhibition of glucagon-stimulated glucose production in rat primary hepatocytes; format: functional, cell-based
Homo sapiens [18] = species: Homo sapiens; assay: Selectivity ratio of IC50 for human recombinant glucagon receptor to IC50 for human recombinant GIPR
Method in brief: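 Competition binding of compounds to recombinant human glucagon and GIP receptors on BHK cell membranes, run in parallel as a scintillation proximity assay and, for selected compounds, as a membrane filtration assay.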

Glucagon receptor [19] = target: Glucagon receptor (Rattus norvegicus, UniProt P30082); assay: Binding affinity to glucagon receptor in rat liver membrane by membrane filter assay; format: cell membranes
Chain of Glucagon receptor (Rattus norvegicus, UniProt P30082) (P30082 whole entry): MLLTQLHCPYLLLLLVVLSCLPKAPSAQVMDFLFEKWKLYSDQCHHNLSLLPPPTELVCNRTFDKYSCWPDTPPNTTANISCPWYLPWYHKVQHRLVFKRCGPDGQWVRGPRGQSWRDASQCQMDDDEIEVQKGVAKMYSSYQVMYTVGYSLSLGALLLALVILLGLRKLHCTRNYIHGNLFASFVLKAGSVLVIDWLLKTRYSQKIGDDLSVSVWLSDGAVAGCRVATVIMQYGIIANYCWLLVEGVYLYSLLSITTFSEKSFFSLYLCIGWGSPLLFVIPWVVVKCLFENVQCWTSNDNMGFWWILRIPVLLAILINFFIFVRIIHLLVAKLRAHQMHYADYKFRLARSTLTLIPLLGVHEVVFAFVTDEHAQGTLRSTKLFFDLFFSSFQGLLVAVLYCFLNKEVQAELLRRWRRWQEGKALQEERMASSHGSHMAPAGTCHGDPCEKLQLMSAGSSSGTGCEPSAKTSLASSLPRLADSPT

[20] = Binding affinity to glucagon receptor in pig liver membrane by membrane filter assay; format: cell membranes, Sus scrofa
Homo sapiens [21] = species: Homo sapiens; assay: Selectivity for human recombinant glucagon receptor over human GLP1R
[22] = Cmax in fasted Sprague-Dawley rat at 1.62 mg/kg, iv and 3.04 mg/kg, po; format: ADME, organism-based; conditions: in vivo; method in brief: as §4
Hepatocyte [23] = assay: Inhibition of glucagon-stimulated glucose production in human primary hepatocytes preincubated for 10 mins before glucagon addition by NADH-linked hexokinase assay; format: functional, cell-based
Method in brief: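 Cultured primary human hepatocytes were preincubated with compound for 10 min, then glycogenolysis was induced with 5 nM glucagon for 60 min. Glucose in the medium was measured against basal glycogenolysis. Albumin was present in the assay medium. IC50 was calculated from four experiments, mean ± SEM.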

[24] = Binding affinity to glucagon receptor in monkey liver membrane by membrane filter assay; format: cell membranes, Macaca mulatta
[25] = Cmax in fasted Beagle dog at 0.25 mg/kg, iv and 0.5 mg/kg, po; format: ADME, organism-based, Canis lupus familiaris; conditions: in vivo; method in brief: as §1
[26] = Clearance in fasted Sprague-Dawley rat at 1.49 mg/kg, iv and 3.19 mg/kg, po; format: ADME, organism-based; conditions: in vivo; method in brief: as §4
[27] = Half life in fasted Sprague-Dawley rat plasma at 1.49 mg/kg, iv by HTLC-MS/MS analysis; format: ADME, organism-based; parameters: dose 1.49 mg/kg, route intravenous; method in brief: as §4
[28] = Oral bioavailability in fasted Sprague-Dawley rat at 3.19 mg/kg by HTLC-MS/MS analysis; format: ADME, organism-based; conditions: in vivo; method in brief: as §2
[29] = Cmax in fasted Sprague-Dawley rat at 1.49 mg/kg, iv and 3.19 mg/kg, po; format: ADME, organism-based; conditions: in vivo; method in brief: as §4
[30] = Tmax in fasted Sprague-Dawley rat at 1.49 mg/kg, iv and 3.19 mg/kg, po; format: ADME, organism-based; conditions: in vivo; method in brief: as §3
[31] = Oral bioavailability in fasted Sprague-Dawley rat at 3.25 mg/kg by HTLC-MS/MS analysis; format: ADME, organism-based; conditions: in vivo; method in brief: as §2
[32] = Clearance in fasted Sprague-Dawley rat at 1.60 mg/kg, iv and 3.25 mg/kg, po by HTLC-MS/MS analysis; format: ADME, organism-based; conditions: in vivo, 1.6 mg/kg; method in brief: as §4
[33] = Cmax in fasted Sprague-Dawley rat at 1.60 mg/kg, iv and 3.25 mg/kg, po by HTLC-MS/MS analysis; format: ADME, organism-based; conditions: in vivo; method in brief: as §4
[34] = Tmax in fasted Sprague-Dawley rat at 1.60 mg/kg, iv and 3.25 mg/kg, po by HTLC-MS/MS analysis; format: ADME, organism-based; conditions: in vivo; method in brief: as §3
[35] = Half life in fasted Sprague-Dawley rat plasma at 1.60 mg/kg, iv by HTLC-MS/MS analysis; format: ADME, organism-based; parameters: dose 1.6 mg/kg, route intravenous; conditions: 1.6 mg/kg; method in brief: as §4

T1 sequence (P47871 whole entry): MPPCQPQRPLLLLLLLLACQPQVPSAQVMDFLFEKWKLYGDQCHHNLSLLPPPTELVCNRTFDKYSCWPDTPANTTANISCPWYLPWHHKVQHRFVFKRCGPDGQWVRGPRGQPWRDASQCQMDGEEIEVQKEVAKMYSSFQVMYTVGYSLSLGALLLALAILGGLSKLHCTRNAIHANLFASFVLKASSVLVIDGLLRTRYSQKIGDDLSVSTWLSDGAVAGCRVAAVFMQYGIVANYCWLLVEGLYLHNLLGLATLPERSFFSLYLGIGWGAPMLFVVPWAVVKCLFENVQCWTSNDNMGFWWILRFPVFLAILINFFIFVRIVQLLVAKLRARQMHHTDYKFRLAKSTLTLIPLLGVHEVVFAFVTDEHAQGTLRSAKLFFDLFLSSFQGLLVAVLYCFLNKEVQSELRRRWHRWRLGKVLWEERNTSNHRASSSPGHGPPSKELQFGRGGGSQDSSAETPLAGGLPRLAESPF

Row | IC50 (Glucagon receptor [1]) [µM] | IC50 (Glucagon receptor [2]) [µM] | IC50 [3] [µM] | half-life [4] [h] | clearance [7] [L/h/kg] | Tmax [8] [h] | IC50 [9] [µM] | IC50 [10] [µM] | bioavailability [14] [%] | IC50 [15] [µM] | IC50 (Glucagon receptor [16]) [µM] | fold change (FC) (Homo sapiens [18]) | IC50 (Glucagon receptor [19]) [µM] | IC50 [20] [µM] | fold change (FC) (Homo sapiens [21]) | IC50 [24] [µM] | Cmax [25] [µg/mL] | Structure (SMILES) | inhibition (Hepatocyte [17]) | IC50 (Hepatocyte [23]) [µM] | further results
1 | 0.092 | 0.093 | 0.155 | 1.73 | 0.134 | 1.5 | 1.6 | 1.1 | 141 | 0.99 | 0.648 | 5 | 2.7 | 7 | > 50 | 0.114 | 1.25 | O=C(O)CCNC(=O)c1ccc(CN(c2ccc(C(F)(F)F)cc2)c2nc(-c3ccc(Cl)cc3)cs2)cc1 | inactive | 6.7 | bioavailability [5]: 58%; half-life [6]: 5.23 h; Activity (Rhesus monkey): Dose-dependent effect; half-life [11]: 3.8 h; clearance [12]: 0.06 L/h/kg; Tmax [13]: 1.42 h; Cmax [22]: 2.1 µg/mL
2 | 0.092 | 0.051 | 0.096 | 3.92 | 0.0468 | 1.47 | – | 0.48 | 55 | 0.833 | 0.552 | 5 | 2 | 5.3 | > 50 | 0.072 | 1 | O=C(O)CCNC(=O)c1ccc(CN(c2ccc(OC(F)(F)F)cc2)c2nc(-c3ccc(C(F)(F)F)cc3)cs2)cc1 | inactive | 3.6 | clearance [26]: 0.12 L/h/kg; half-life [27]: 7.57 h; bioavailability [28]: 29%; Cmax [29]: 0.638 µg/mL; Tmax [30]: > 6 h
3 | 0.076 | 0.053 | 0.068 | 1.33 | 0.28 | 1.75 | 0.943 | 0.41 | 16 | 0.649 | 0.372 | 5 | 1.4 | 4 | > 50 | 0.051 | 0.12 | O=C(O)CCNC(=O)c1ccc(CN(c2ccc(Cl)cc2)c2nc(-c3ccc(C(F)(F)F)cc3)cs2)cc1 | inactive | 2.7 | bioavailability [31]: 13%; clearance [32]: 0.3 L/h/kg; Cmax [33]: 0.216 µg/mL; Tmax [34]: 1.5 h; half-life [35]: 2.25 h

— ChEMBL document CHEMBL1138494, “Human glucagon receptor antagonists with thiazole cores. A novel series with superior pharmacokinetic properties” (J Med Chem, 2009)
